A short description of this data set: Toxicity liver stage against HepG2, at 10uM. The arrangement: test concentration 10 uM, cell line HepG2-A16-CD81EGFP. The format is cell-based. Conditions: human, HepG2-A16-CD81EGFP cells; read-out: INHIBITION
In short, it runs like this: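 Uninfected HepG2-A16-CD81EGFP cells, 3 × 10^3 per well, 1536-well, plated on prespotted compound at 10 μM final, parasite-free screening media added to match infected plates; puromycin 10 μM positive, DMSO 0.5% negative; run in parallel with 48 h PbLuc assay at 37 °C, 5% CO2; viability by CellTiter-Glo luminescence, normalized to controls.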
Take `CCC(C)[C@H](N)c1nnc(SCC(=O)Nc2ccc(C)cc2C)o1` (stereo partly specified): the cytotoxicity at 10 µM was -3.32%.

`COc1cccc(CNc2ccc(F)c(Cl)c2)c1O`: the cytotoxicity at 10 µM was 4.56%.

Regarding `CCC1CCCCCN1C(=O)c1nnc2ccccc2c1N` (stereo unspecified), the cytotoxicity at 10 µM turned out to be 7.85%.

Turning to `O=C(NC1CC1)C1CCCN(c2cc(-n3cncn3)ncn2)C1` (stereo unspecified), the cytotoxicity at 10 µM was found to be 10.1%.

On to `O=C(Cn1cnc(-c2ccccc2)cc1=O)Nc1ccncc1`, for which the cytotoxicity at 10 µM was found to be 3.48%.

Take `Cc1nn(CC(=O)Nc2ccon2)c(C)c1Br`: the cytotoxicity at 10 µM stood at 9.62%.

Take `Cc1ccccc1C(=O)NC(C)c1cnn(C)c1` (stereo unspecified): the cytotoxicity at 10 µM came out at 15.7%.

For `CCn1nc(C)c2nnn(CC(=O)Nc3ccccc3F)c(=O)c21`, the cytotoxicity at 10 µM worked out at 5.37%.

In the case of `CS(=O)(=O)NC1(CCc2ccc(NC(=O)C3CC3)nc2)CCCCC1`, the cytotoxicity at 10 µM turned out to be 6.56%.

With `CC(=O)N1CCC(CCc2ccnc(Nc3ccccn3)c2)CC1`, the cytotoxicity at 10 µM came to 5.57%.

On to `CC(C)N1CCCCC1c1cncc(Cl)n1` (stereo unspecified), for which the cytotoxicity at 10 µM was determined as 8.41%.

Regarding `Cc1ccc(Nc2nccc(C3CCN(C(=O)CO)C3)n2)nc1` (stereo unspecified), the cytotoxicity at 10 µM is -2.56%.

In the case of `CS(=O)(=O)N1CC2(CCN(C3CCCCC3)C2)Cc2ccccc21` (stereo unspecified), the cytotoxicity at 10 µM came to 3.38%.

`O=S1(=O)NCC2(CCCN(Cc3cccnc3)C2)Oc2ncccc21` (stereo unspecified): the cytotoxicity at 10 µM was 6.28%.

Consider `O=C(c1ccc(Oc2cccnc2)cc1)N1CCN(CCO)CC1`, for which the cytotoxicity at 10 µM was -41.5%.

`CC(NCC1(N(C)C)CCOCC1)c1ccc(SC(F)F)cc1` (stereo unspecified): the cytotoxicity at 10 µM is -0.79%.

For the compound `O=C(C1CCOc2ccccc21)N1CCOc2ccc(F)cc21` (stereo unspecified), the cytotoxicity at 10 µM was -7.54%.

On to `CC(C)n1nnnc1-c1ccc(NC(=O)CCC(F)(F)F)cc1F`, for which the cytotoxicity at 10 µM was -2.5%.

Take `COc1cc(CNc2nc(C(F)(F)F)no2)cc(OC)c1OC`: the cytotoxicity at 10 µM is 1.66%.

As for `CNC(=O)CN(C)C(=O)c1ccc(-c2nc(C)cs2)cc1`, the cytotoxicity at 10 µM is -7.77%.

Regarding `Cc1cccc(COc2ccc(C(C)NC(=O)CNC(N)=O)cc2)c1` (stereo unspecified), the cytotoxicity at 10 µM was -20.9%.

As to `CCCNC(=O)c1cnc2n1CCCC2`, the cytotoxicity at 10 µM is -3.19%.

With `CNC(=O)COC(=O)c1cccc(-n2ccc(C(F)(F)F)n2)c1`, the cytotoxicity at 10 µM was -39.5%.

With `CC(=O)N1Cc2ccccc2C[C@H]1C(=O)N(C)Cc1ccccn1`, the cytotoxicity at 10 µM came out at 6.17%.

For `CN(Cc1c(F)cccc1Cl)C(=O)c1cnn(CCN2CCCCC2)c1`, the cytotoxicity at 10 µM was -19.1%.

`Cc1cc(NC(=O)CCCn2ccnc2C)nc(C(C)C)n1`: the cytotoxicity at 10 µM is -5.73%.

Take `CN(Cc1ccc(Cl)cc1)C(=O)Nc1cnn(CC(N)=O)c1`: the cytotoxicity at 10 µM was -17.6%.

Turning to `CCc1n[nH]c(C2CN(C(=O)COCC(F)(F)F)CCO2)n1` (stereo unspecified), the cytotoxicity at 10 µM was -3.48%.

As to `CC(=O)NCC(=O)NC1CCc2nccn2C1` (stereo unspecified), the cytotoxicity at 10 µM is -6.99%.

As to `O=C(NCc1ccc(F)cc1)NCC1(N2CCOCC2)CCSC1` (stereo unspecified), the cytotoxicity at 10 µM is 1.84%.

In the case of `Cc1ccc(CN(C)C(=O)CN2CCCCC2Cn2cncn2)o1` (stereo unspecified), the cytotoxicity at 10 µM amounted to 0.508%.

For the compound `CS(=O)(=O)CCNC1CCCN(Cc2noc(C3CC3)n2)C1` (stereo unspecified), the cytotoxicity at 10 µM was -1.38%.

Turning to `Cc1ccc(CNc2ccccc2-n2ccc(C)n2)nc1`, the cytotoxicity at 10 µM is 5.7%.

Take `CC(O)CN1CCN(C(=O)c2cnc(OC(C)C)c(Cl)c2)CC1` (stereo unspecified): the cytotoxicity at 10 µM is -19.5%.

`NC(=O)NC(=O)CCN1CCC(C(=O)c2cc(F)ccc2F)CC1`: the cytotoxicity at 10 µM was determined as 9.69%.

Take `Cc1ccc(OCC(=O)NC2CC2)nc1`: the cytotoxicity at 10 µM was 4.06%.

As for `CN(Cc1ccsc1)C(=O)Cn1c(CS(C)(=O)=O)nc2ccccc21`, the cytotoxicity at 10 µM was 6.96%.

For the compound `CC1COc2ccccc2N1C(=O)c1ccc(=O)n(C)c1` (stereo unspecified), the cytotoxicity at 10 µM was -3.42%.

Consider `Cn1nc(Br)c2c(NCCCS(N)(=O)=O)ncnc21`, for which the cytotoxicity at 10 µM came out at 16.4%.

As to `CS(=O)(=O)CCC(=O)N(CCc1cccc(F)c1)C1CC1`, the cytotoxicity at 10 µM was -5.82%.

Take `COc1cc(CNC2CCN(c3ccccc3)C2)cc(OC)c1OC` (stereo unspecified): the cytotoxicity at 10 µM turned out to be 3.96%.

As to `O=S(=O)(NCc1ccc(S(=O)(=O)N2CCCC2)s1)c1ccc(Cl)c(Cl)c1`, the cytotoxicity at 10 µM is -41.8%.

On to `O=S(=O)(CC1CCOCC1)NCc1ncc(-c2ccccc2)o1`, for which the cytotoxicity at 10 µM is -12.6%.

Consider `CCc1cnc(CNC(=O)N2CCCC(c3ncc[nH]3)C2)s1` (stereo unspecified), for which the cytotoxicity at 10 µM is 8.2%.

Regarding `COCCN1CCC(CNC(=O)C2(NC(C)=O)CCCCC2)CC1`, the cytotoxicity at 10 µM came to 5.46%.

Regarding `CSCCC(NC(=O)c1ccc2ccccc2n1)C(=O)NC(C)C` (stereo unspecified), the cytotoxicity at 10 µM came out at 9.3%.

As to `O=C1CN(c2ccc(CNc3cncc(-n4cccn4)n3)cc2)CCN1`, the cytotoxicity at 10 µM was -13.3%.

For the compound `CC1CCN(C(CNC(=O)CCn2cccn2)c2cccs2)CC1` (stereo unspecified), the cytotoxicity at 10 µM is 13.5%.

In the case of `COc1ccc(CS(=O)(=O)CC(=O)NCc2ccccc2F)cc1F`, the cytotoxicity at 10 µM is 3.33%.

Turning to `NC(=O)c1nc2c(s1)CCN(C(=O)Nc1ccccc1)CC2`, the cytotoxicity at 10 µM stood at 12.5%.

Take `O=C([C@@H]1CCCO1)N1CCOCC2(CCN(Cc3cccnc3)C2)C1` (stereo partly specified): the cytotoxicity at 10 µM is -108%.

Regarding `CN1CCN(Cc2cnc3n2CCN(C(=O)c2ccccn2)C3)CC1`, the cytotoxicity at 10 µM was -88.7%.

`O=C(C1CCOCC1)N1CCN(CC2CC2)c2ncccc2C1`: the cytotoxicity at 10 µM is -107%.

Turning to `Cc1ccc2c(n1)N(CCN(C)C)CCN(C(=O)c1ccsc1)C2`, the cytotoxicity at 10 µM is -57.3%.

As to `O=C(c1ccccn1)N1CCC2(CC1)CN(c1cncnc1)C(=O)CO2`, the cytotoxicity at 10 µM was -67%.

Consider `Cc1ccc(CN2CCN(C)c3ncccc3C2)o1`, for which the cytotoxicity at 10 µM is -79.6%.

Take `COCC(=O)N1C[C@@H]2OCCN(Cc3c(C)noc3C)[C@@H]2C1`: the cytotoxicity at 10 µM was -0.722%.

Take `Cc1ccc2nc(C3CCCN3Cc3csc(C)n3)[nH]c2c1` (stereo unspecified): the cytotoxicity at 10 µM came to 1.58%.

In the case of `FC(F)(F)c1ccnc(N2CCCC(N3CCOCC3)C2)c1` (stereo unspecified), the cytotoxicity at 10 µM was -24.7%.

As to `CCCN(Cc1ccc(C(=O)NCC2COCCO2)c(=O)[nH]1)C1CC1` (stereo unspecified), the cytotoxicity at 10 µM is -15.3%.

For `CCc1cnc(C)nc1NC(C)C(=O)Nc1cc(F)ccc1C` (stereo unspecified), the cytotoxicity at 10 µM was -0.682%.

Take `FC(F)(F)c1cccc(OC2CCN(Cc3ccccn3)CC2)c1`: the cytotoxicity at 10 µM was -0.609%.

As for `COc1ccccc1OC1(C(=O)O)CCN(c2ccccn2)CC1`, the cytotoxicity at 10 µM is 4.52%.

For the compound `Fc1ccc(-n2cccn2)c(CN2CCCCC2CCn2ccnc2)c1` (stereo unspecified), the cytotoxicity at 10 µM was -11.3%.

As for `CN(Cc1ccccc1-n1cccn1)C[C@@H]1CCCN2CCCC[C@H]12`, the cytotoxicity at 10 µM is -8.2%.

Turning to `CC(C)c1cc(N2CCC3(CCN(C)C3)C2)ncn1` (stereo unspecified), the cytotoxicity at 10 µM was -11.8%.

In the case of `Cc1nc(CCNC2CCN(Cc3ccccc3)C2)sc1C` (stereo unspecified), the cytotoxicity at 10 µM came out at 12.3%.

Consider `O=C(NCC1CCN(Cc2cc3ccccc3[nH]2)C1)c1ccsc1` (stereo unspecified), for which the cytotoxicity at 10 µM came to 15.6%.

In the case of `CC(=O)N1CCCn2nc(CNS(=O)(=O)N(C)C(C)C)cc2C1`, the cytotoxicity at 10 µM is 3.54%.

As to `CCC[C@H]1CN(c2nccc(OC)n2)C[C@@H]1NC(=O)C1CCOCC1`, the cytotoxicity at 10 µM is -142%.

In the case of `CCc1nnc(CN(CC)C(=O)CCc2scnc2C)o1`, the cytotoxicity at 10 µM was 7.22%.

Consider `COc1cccc([C@@H]2CN(C3CSCCSC3)C[C@H]2C(=O)O)c1`, for which the cytotoxicity at 10 µM was determined as 2.95%.

Consider `Cn1c(-c2ccc(F)cc2)cn2cc(C(=O)N3CC[C@@H](O)C3)nc2c1=O`, for which the cytotoxicity at 10 µM worked out at 11.1%.

Regarding `CCOCc1nc2c(c(NC(CC)c3ccnn3C)n1)CCNCC2` (stereo unspecified), the cytotoxicity at 10 µM was -5.53%.

Take `Cc1nc(N2CCC3(CCCN(CCO)C3=O)C2)c2sccc2n1` (stereo unspecified): the cytotoxicity at 10 µM was -0.456%.

In the case of `CCCc1nccn1-c1ccc(C(O)CN2CCOCC2)cc1` (stereo unspecified), the cytotoxicity at 10 µM turned out to be 3.43%.

As for `CN(C)CC1(O)CCN(C(=O)c2cnc(CN3CCCC3)s2)C1` (stereo unspecified), the cytotoxicity at 10 µM worked out at 0.245%.

Turning to `CCn1cc(CNC(=O)CCc2nnc(-c3ccc(C)s3)o2)cn1`, the cytotoxicity at 10 µM was -2.83%.

For `COc1ccc2c(c1OC)Cc1c-2nc(N)c(C#N)c1C1CCOC1` (stereo unspecified), the cytotoxicity at 10 µM was found to be 28.6%.

Take `Cc1nnc(CCNC(=O)C2CC(=O)N(C(C)(C)C)C2)s1` (stereo unspecified): the cytotoxicity at 10 µM is -3.27%.

On to `CN1CCCCC1Cc1nc(Cc2cccc(F)c2)no1` (stereo unspecified), for which the cytotoxicity at 10 µM was -148%.

For the compound `COc1ccc(OC)c(C2CCN(C(=O)C3CCS(=O)(=O)CC3)C2)c1` (stereo unspecified), the cytotoxicity at 10 µM was found to be 1.21%.

For `Cc1n[nH]c(C2CN(C(=O)CCc3cscn3)CCO2)n1` (stereo unspecified), the cytotoxicity at 10 µM is -4.34%.

On to `Cc1nc(C)n(CC2CCCN2Cc2cc(-c3cccs3)on2)n1` (stereo unspecified), for which the cytotoxicity at 10 µM is -0.367%.

Consider `CN(CCO)CC1COCCN1C(=O)C1CCCCC1` (stereo unspecified), for which the cytotoxicity at 10 µM was -4.52%.

For `CN(C)C(=O)CN1CCCC2(CCN(c3ccsc3)C2=O)C1` (stereo unspecified), the cytotoxicity at 10 µM was 9.88%.

On to `Cc1noc(C)c1CN1C[C@@H]2CN(C(=O)c3cnccn3)C[C@@H]2C1`, for which the cytotoxicity at 10 µM was -1.86%.

For the compound `Cc1cccc(CN2C(=O)CC[C@@H]3[C@H]2CCN3Cc2nccn2C)n1`, the cytotoxicity at 10 µM is -81.9%.

As for `Cc1noc(C)c1CN1CCC2(CC1)CCN(C(=O)c1cscn1)C2`, the cytotoxicity at 10 µM is 1.21%.

Regarding `CNC(=O)COC1COC2(CCN(Cc3cccnc3OC)CC2)C1` (stereo unspecified), the cytotoxicity at 10 µM was 7.61%.

`COc1cccc(N2CC3(CCN(Cc4nccn4C)C3)CC2=O)c1` (stereo unspecified): the cytotoxicity at 10 µM was -83%.

`Cc1cnc(C(=O)N2CC[C@H]3[C@@H]2CCC(=O)N3c2cccnc2)cn1`: the cytotoxicity at 10 µM was -81.9%.

Turning to `Cc1cnc(N2CC3(CCN(S(=O)(=O)C4CC4)C3)C2)nc1`, the cytotoxicity at 10 µM was -109%.

`O=C1CO[C@@H]2CN(Cc3ccncc3)C[C@H]2N1Cc1ccncc1`: the cytotoxicity at 10 µM is -85%.

In the case of `O=C(Cc1cccnc1)N1C[C@H]2CC[C@@H](C1)N(Cc1ccccc1)C2=O`, the cytotoxicity at 10 µM is 7.93%.

`COC1C[C@@H]2CN(C(=O)c3cccc4c3OCCO4)C[C@@H]2C1` (stereo partly specified): the cytotoxicity at 10 µM stood at 7.77%.

Values taken from ChEMBL document CHEMBL4513216, “Probing the Open Global Health Chemical Diversity Library for Multistage-Active Starting Points for Next-Generation Antimalarials” (ACS Infect Dis, 2020).
